# UPR XBP1 act – activators of adaptive arm of unfolded protein response (XBP1); 330,000 tested, 0.33% active; CHO-XBP1 luciferase reporter, IRE1-XBP1 UPR activation, luminescence; percent of tunicamycin response, DMSO as zero; activation, % at 20 µM;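 active = versus positive control, 20 µM dose yields 30% or more activation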;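 note: 100% = tunicamycin at 10 µg/mL and 0% = DMSO only wells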
#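 Test system: CHO-XBP1 luciferase reporter cells | Buffer or medium: Serum-containing F12 medium, 10% FBS | Schedule: 6 h compound exposure at 37 °C, 5% CO2 | Detection: Steady-Glo luciferase glow luminescence, 10 min after reagent addition | Read-out basis: Activation, % of tunicamycin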
# Mdm2-MdmX inh – disrupts the human Mdm2-MdmX interaction; O15151+Q00987; SaOS-2 split-luciferase Mdm2/MdmX complementation, luminescence; inhibition, % at 8 µM; 330,000 tested, 3% active;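 active = inhibition of at least 50% at 8 µM in the primary screen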
# Dynein transport – blocks dynein driven cargo transport along microtubules; 3617.4 mouse cells, GR-EGFP nuclear translocation imaging; test concentration mostly 20 µM; stimulated with dexamethasone, 1 µM; active compounds read low; 220,000 tested, 0.47% active; z-score, hits read low; AID 1381;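 active = plate z-score of nuclear minus cytoplasmic receptor signal below a set negative limit, without overly bright fluorescence or cell loss, cut at about -3.5 in these data, passing the limit was not always enough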;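 note: z-score of nuclear minus cytoplasmic ring GR-EGFP intensity difference per well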
#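 Medium: Induction medium lacking tetracycline, stripped serum | Probe or stimulus: 1.0 µM final dexamethasone stimulus | Schedule: 48 h induction, then 1 h compound, then 30 min agonist, 37 °C | Signal: Automated 10x imaging of fixed Hoechst-stained cells | Evaluation: Per-cell GR-EGFP intensity, nucleus versus surrounding cytoplasmic ring, well-averaged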
# Beta2AR agonist – activates human beta-2 adrenergic receptor causing internalization; response, % (no concentration beside the values); P07550; Am2.2-beta2AR cells, FAP receptor internalization, flow cytometry; 340,000 tested, 0.43% active;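 active = response above a set limit, near 3 SD of response in nonfluorescent compounds, cut at about 42% in these data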
# Mdm2 ligase inh – blocks human Mdm2 ubiquitin ligase activity; Q00987; cell-based MDM2 ubiquitination luciferase reporter, 2 h; 0 = plate control, 100 = twice control, blank-subtracted; signal enhancement, % at 5 µM; 210,000 tested, 0.11% active; AID 1230;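 active = signal enhancement of 30% or more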;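 note: luminescence tracks abundance of the self-degrading MDM2-luciferase fusion protein; higher signal means inhibition of MDM2 E3 ligase activity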
# Target sequence (Q00987 whole entry, looked up, the tested form may be a part): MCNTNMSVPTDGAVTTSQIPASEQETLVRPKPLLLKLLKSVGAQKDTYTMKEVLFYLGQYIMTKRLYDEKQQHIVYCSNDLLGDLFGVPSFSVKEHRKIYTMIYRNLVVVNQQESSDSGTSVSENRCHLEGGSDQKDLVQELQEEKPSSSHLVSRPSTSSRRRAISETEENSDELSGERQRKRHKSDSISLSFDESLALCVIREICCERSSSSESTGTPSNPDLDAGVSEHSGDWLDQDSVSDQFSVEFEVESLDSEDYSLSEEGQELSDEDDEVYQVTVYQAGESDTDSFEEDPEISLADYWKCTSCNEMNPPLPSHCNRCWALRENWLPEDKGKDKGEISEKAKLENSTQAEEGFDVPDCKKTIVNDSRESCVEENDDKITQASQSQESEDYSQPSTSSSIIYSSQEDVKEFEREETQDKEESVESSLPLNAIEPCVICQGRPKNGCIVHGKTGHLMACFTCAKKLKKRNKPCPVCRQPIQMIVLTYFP
#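 System: stable MDM2–luciferase fusion reporter cells / Input: 2000 cells seeded into each well / Schedule: 4 h settle plus 2 h compound, 37 °C / Compound: single-point 5 µM / Buffer or medium: cells held in DMEM / Benchmarks: control and blank well means / Evaluation: percent signal gain over controls, blank-subtracted / Measured by: luciferase luminescence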
# UPR CHOP act – apoptotic UPR (CHOP) activation; 330,000 tested, 0.34% active; activation, % at 10 µM; AID 449763; CHO-CHOP luciferase reporter, luminescence; percent of tunicamycin response over DMSO baseline;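 active = at 10 µM dose, activation of 40% or more, normalized to positive control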;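 note: 100% = tunicamycin at 10 µg/mL and 0% = DMSO alone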
#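 Evaluation: % reporter activation, DMSO baseline versus tunicamycin full activation; System: CHO-CHOP luciferase reporter cell line; Input: 500 cells/well; Incubation: 6 h compound treatment, 37 °C; Measured by: Steady-Glo luciferase luminescence; Dosing: one dose, 10 µM in 0.5% DMSO; Buffer or medium: F12 medium, 10% FBS; Benchmarks: positive tunicamycin 10 µg/mL, negative DMSO alone.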
# Mdm2 MdmX conf – confirmation of human Mdm2/MdmX interaction inhibitors | shares compounds with Mdm2-MdmX inh | inhibition, % at 8 µM | AID 489028 | Mdm2-MdmX binding, luminescent assay | 10,000 tested, 55% active; in the data active = inhibition above about 40%
# Full FLuc ctr – counter-screen for Mdm2/MdmX inhibitors: full-length luciferase; inhibition, % at 8 µM; 6,200 tested, 77% active; shares compounds with Mdm2-MdmX inh; SaOS-2 full-length luciferase counterscreen, luminescence;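 active = mean inhibition at 8 µM reaching about 37%, which flags the compound as non-specific, limit read from the data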;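 note: p53-null SaOS-2 cells with luciferase driven by a doxycycline-inducible promoter; compound on cells about two nights before reading with doxycycline added after day one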
# The depositor's hits bear a star; / = no result shown. This is a sample that favours compounds with a hit; in the whole collection about 3.7% have one here.
SMILES,UPR XBP1 act,Mdm2-MdmX inh,Dynein transport,Beta2AR agonist,Mdm2 ligase inh,UPR CHOP act,Mdm2 MdmX conf,Full FLuc ctr
Nc1c(C(=O)CSc2nc3ccccc3o2)c(=O)[nH]c(=O)n1C1CC1,3.2,79.6*,/,-13.3,/,1.8,19.4,/
Cc1ccc(C2=NN(C(=O)CSc3nc4ncc(Cl)cc4[nH]3)C(c3ccco3)C2)cc1 (centres undefined),-0.3,-12.5,-0.159,-2.3,-6.2,1.8,/,/
O=C(N/N=C/c1ccc(F)cc1)c1c(O)c2ccccc2[nH]c1=O,7.9,87.8*,0.226,6.7,-25.2,3.2,4.1,/
Cc1nc2cc(-c3ccccc3)sc2c(=O)n1N,-11.3,62.3*,-0.0171,-19.9,-90.7,-8.6,55.6*,30.0
COc1ccc(C)cc1Nc1c2c(nc3ccccc13)CCC2,9.6,59.2*,/,4.2,/,4.8,59.0*,87.2*
Cc1nn2c(NCc3ccccn3)c3c(nc2c1-c1ccccc1)CCC3,1.6,53.5*,-0.12,-13.3,/,17.4,33.1,7.1
CC(OC(=O)/C=C/c1ccc2ccccc2n1)C(=O)NCc1ccccc1 (centres undefined),-3.5,54.1*,/,-0.4,/,5.3,29.6,/
CC[n+]1ccccc1/C=C1\Sc2ccc(C)cc2N1C,3.6,66.0*,/,-186.9,/,-1.1,64.5*,42.4*
COc1ccc(NC(=O)c2cc3nc(-c4ccccc4)cc(-c4ccccc4)n3n2)c(OC)c1,0.1,63.7*,-0.322,-3.4,-11.2,-1.3,5.0,/
Cc1ccc(SCC(=O)OCc2csc(CC(=O)Nc3ccccc3C)n2)cc1C,-1.8,12.3,/,-1.1,/,-0.1,/,/
N=c1c(C(=O)NC2CCCC2)cc2c(=O)n3ccccc3nc2n1Cc1ccccc1,-1.9,24.9,/,-12.9,/,1.5,/,/
Cc1oc(-c2cccc(Cl)c2)nc1CN1CCC(C(=O)NCCCN2CCCC2=O)CC1,-0.7,21.2,-0.349,-5.0,-1.2,-1.0,/,/
CCOC(=O)/C=c1\s/c(=C\c2sccc2C)c(=O)n1CC(=O)NCc1ccc(C)cc1,63.9*,66.0*,-1.01,/,/,53.9*,13.7,/
CN(C)CCCN(C(=O)c1ccc(S(=O)(=O)N2CCc3ccccc32)cc1)c1nc2ccc(F)cc2s1,5.3,34.2,/,16.9,/,2.6,/,/
Cn1c(=O)c2c(nc(Oc3ccc4c(c3)OCO4)n2Cc2ccc(Cl)cc2)n(C)c1=O,-1.6,33.2,0.425,-9.3,/,-0.7,/,/
CCn1c(SCC(=O)N/N=C/c2ccc(C)s2)nc2ccccc21,1.1,58.0*,0.312,-12.5,-16.5,0.3,61.0*,59.3*
O=C1C=C(c2ccc(OC(F)(F)F)cc2)C[C@@H](c2ccc(Cl)cc2)C1,-1.2,6.3,/,8.0,/,-0.6,/,/
C=CCn1c(=NC(=O)c2cccs2)sc2cccc(OC)c21,3.8,-10.2,0.703,-6.5,-8.6,5.0,/,/
Cc1ccc(S(=O)(=O)N2CCCOC2CNC(=O)C(=O)NCc2ccc3c(c2)OCO3)cc1 (centres undefined),-2.5,16.6,/,-6.5,/,3.0,/,/
Nc1nonc1-n1nnc(C(=O)N/N=C/c2ccc(OCc3ccccc3)cc2)c1COc1ccc(F)cc1,17.3,61.2*,0.41,7.8,/,1.1,40.3*,105.4*
COC(=O)c1cc2ccsc2n1Cc1cccc(F)c1,2.1,-5.2,-0.406,-0.8,-4.7,6.8,/,/
COc1ccc([C@H]2CC(=O)C=C(c3c(OC)cccc3OC)C2)cc1,3.0,55.7*,/,-6.1,/,0.2,53.0*,50.8*
Nc1[nH]n2c(=O)cc(-c3ccccc3)nc2c1N=Nc1ccc(S(N)(=O)=O)cc1,-1.0,19.3,-1.09,7.8,-2.1,0.8,/,/
O=C(NCc1cccc2[nH]ccc12)C1CCC(=O)N(CCc2ccccc2)C1 (centres undefined),-3.5,4.4,/,-2.3,/,1.0,/,/
C=CCNC(=O)Cn1nnc(-c2ccc(-c3ccc(OC)cc3)cc2)n1,1.1,2.6,/,-12.0,/,6.2,/,/
SMILES,UPR XBP1 act,Mdm2-MdmX inh,Dynein transport,Beta2AR agonist,Mdm2 ligase inh,UPR CHOP act,Mdm2 MdmX conf,Full FLuc ctr
N=c1n(Cc2ccccc2)c2ccccc2n1Cc1ccccc1,0.1,44.2,1.02,21.1,-4.9,-0.9,/,/
CCc1ccn2cc(-c3cc(-c4ccccc4)no3)nc2c1,-8.9,65.7*,-1.06,5.0,-87.6,-8.8,67.0*,95.2*
CC12CCC(=O)N1C(C(=O)NCCN1C(=O)S/C(=C\c3ccc(F)cc3)C1=O)CS2 (centres undefined),3.8,-2.7,/,-5.8,/,-1.5,/,/
COc1ccc(Oc2cccc(Cl)c2CNC(=O)CCCC(=O)O)cc1,-0.9,7.3,-0.483,1.6,-7.0,-2.0,/,/
COc1cccc(OC)c1C(=O)Nc1cc(C)nn1-c1nc2ccccc2[nH]1,12.6,77.2*,0.536,5.3,-14.6,-0.5,54.0*,63.3*
N#C/C(=C/c1ccc(F)cc1)c1nnc(NC(=O)c2ccccc2)s1,-2.5,74.2*,0.102,0.8,/,0.7,21.1,/
CC(=O)Nc1ccc(-c2cc(-c3ccccc3)nc(-c3ccccc3)n2)cc1,10.0,56.3*,-1.07,-4.0,-1.0,-0.4,46.9*,92.2*
O=C(NCCCCNC(=O)c1ccc(Br)cc1)c1ccc(Br)cc1,-7.1,76.9*,/,3.5,/,-0.1,21.3,/
Cc1ccc(NC(=O)CSc2nc3[nH]ncc3c(=O)[nH]2)cc1,-0.4,-2.5,-0.412,2.2,-0.7,-2.5,/,/
O=C(c1cccs1)N1CCN(c2nnc(-c3ccccc3)c3ccccc23)CC1,-2.4,-15.8,0.862,-3.4,-2.8,0.6,/,/
O=C(NN=Cc1c(O)ccc2ccccc12)c1ccc2c(c1)OCO2,4.0,88.2*,/,8.7,/,0.4,89.1*,50.0*
O=C(NCCc1ccccc1)C1CCN(C2CCN(C(=O)CC3=CCCCC3)CC2)CC1,-0.5,-2.9,0.115,0.5,-4.2,0.3,/,/
Cc1nn(Cc2c(F)c(F)c(F)c(F)c2F)c(C)c1NC(=O)c1nn(C)cc1[N+](=O)[O-],1.4,10.5,-0.966,-0.4,-6.0,-1.1,/,/
C(=C\c1ccccc1)/CSc1nnc(-c2ccccn2)n1Cc1ccco1,4.3,59.1*,-2.45,9.2,-7.2,-0.6,49.0*,87.0*
COc1cc(C(=O)NCC(=O)NCC(c2ccco2)N2CCCCC2)cc(OC)c1OC (centres undefined),-3.2,-17.4,/,-9.5,/,0.2,/,/
O=C(COc1cc(Cl)c(Cl)cc1Cl)Nc1ccc([N+](=O)[O-])cc1Cl,-1.0,4.7,-0.167,-10.2,-11.6,5.0,/,/
CNCc1cc(Br)c(OCC(=O)Nc2ccccc2OC)c(OC)c1,-1.7,20.0,-0.433,4.7,-12.1,0.7,/,/
Cc1cc(C)cc(C(=O)N2CC(=O)Nc3ccccc32)c1,24.1,58.4*,-0.363,18.6,-19.4,-2.1,59.5*,77.4*
